Measured values reported in ChEMBL document CHEMBL4011653, “Design, Synthesis, and Evaluation of Novel Prodrugs of Transition State Inhibitors of Norovirus 3CL Protease” (J Med Chem, 2017).

Legend:
[1] = Protein binding in human serum at 25 to 100 uM after 4 hrs by LC-MS method; assay type: ADME, cell-free; conditions: read-out: PB (converted)
[2] = Selectivity index, ratio of CC50 for human HeLa cells to EC50 for norovirus
[3] = Protein binding in mouse serum at 25 to 100 uM after 4 hrs by LC-MS method; assay type: ADME, cell-free; conditions: read-out: PB (converted)
HeLa = assay: Cytotoxicity against human HeLa cells assessed as cell viability after 72 hrs by MTT assay; assay type: functional
Norovirus = assay: Antiviral activity against Norovirus infected in human HG23 cells assessed as inhibition of viral replication after 48 hrs by quantitative RT-PCR method; assay type: functional, cell-based; conditions: HG23, 48 h
[4] = Metabolic stability of human liver microsomes assessed as amount of parent compound remaining at 25 to 100 uM after 1 hr in the presence of NADPH by LC-MS method; assay type: ADME, microsome; conditions: read-out: Stability
Method in brief: (§1)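 Compound at 25 or 100 μM was incubated with mouse or human liver microsomes plus NADPH for 1 h at 37 °C. The remaining aldehyde form was quantified by LC/MS.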

[5] = Inhibition of Norovirus 3CL protease using Edans-DFHLQ/GP-Dabcyl as substrate after 30 mins by FRET assay
Method in brief: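 Norovirus 3CL protease was preincubated with serial compound dilutions up to 100 μM, or DMSO, for 30 min at 37 °C. Edans-DFHLQ/GP-Dabcyl substrate was then added. Buffer was 20 mM HEPES pH 8, 200 mM NaCl, 0.4 mM EDTA, 60% glycerol and 6 mM DTT. Fluorescence (ex 360/em 460 nm) was read for 1 h, minus the no-protease background. IC50 came from variable-slope curve fits.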

[6] = Metabolic stability of mouse liver microsomes assessed as amount of parent compound remaining at 25 to 100 uM after 1 hr in the presence of NADPH by LC-MS method; assay type: ADME, microsome; conditions: read-out: Stability; method in brief: as §1
[7] = Metabolic stability in human serum assessed as amount of parent compound remaining at 25 to 100 uM at 37 degC after 1 hr by LC-MS analysis; assay type: ADME, cell-free; conditions: read-out: Stability
[8] = Metabolic stability in mouse serum assessed as amount of parent compound remaining at 25 to 100 uM at 37 degC after 1 hr by LC-MS analysis; assay type: ADME, cell-free; conditions: read-out: Stability
Serum = assay: Prodrug activation in human serum assessed as 3-chlorobenzyl (S)-3-cyclohexyl-1-oxo-1-((S)-1-oxo-3-((S)-2-oxopyrrolidin-3-yl)propan-2-ylamino)propan-2-ylcarbamate formation by measuring parent compound half life at 25 to 100 uM by LC-MS method; assay type: ADME, cell-free
[9] = Prodrug activation in human HG23 cells assessed as 3-chlorobenzyl (S)-3-cyclohexyl-1-oxo-1-((S)-1-oxo-3-((S)-2-oxopyrrolidin-3-yl)propan-2-ylamino)propan-2-ylcarbamate formation by LC-MS method; assay type: ADME, cell-based

| Structure (SMILES) | EC50 (Norovirus) | IC50 [5] | further results |
| --- | --- | --- | --- |
| O=C[C@H](C[C@@H]1CCNC1=O)NC(=O)[C@H](CC1CCCCC1)NC(=O)OCc1cccc(Cl)c1 | 20 nM | 100 nM | fraction unbound at 4 h, up to 100 µM [1]: 0.02; selectivity ratio [2]: 2800; fraction unbound at 4 h, up to 100 µM [3]: 0.02; CC50 (HeLa): 56100 nM; remaining at 1 h, up to 100 µM [4]: 63%; remaining at 1 h, up to 100 µM [6]: 40% |
| O=C(N[C@@H](CC1CCCCC1)C(=O)N[C@@H](C[C@@H]1CCNC1=O)C(O)S(=O)(=O)O)OCc1cccc(Cl)c1 (some centres undefined) | 20 nM | 100 nM | fraction unbound at 4 h, up to 100 µM [1]: 0.04; selectivity ratio [2]: 2480; fraction unbound at 4 h, up to 100 µM [3]: 0.03; remaining at 1 h, up to 100 µM [7]: 0%; CC50 (HeLa): 49600 nM; remaining at 1 h, up to 100 µM [8]: 0%; remaining at 1 h, up to 100 µM [4]: 54%; remaining at 1 h, up to 100 µM [6]: 35% |
| CC(C)C[C@H](NC(=O)OCc1ccccc1)C(=O)N[C@@H](C[C@@H]1CCNC1=O)C(O)S(=O)(=O)O (some centres undefined) | 300 nM | 800 nM | fraction unbound at 4 h, up to 100 µM [1]: 0.35; selectivity ratio [2]: > 667; fraction unbound at 4 h, up to 100 µM [3]: 0.29; remaining at 1 h, up to 100 µM [7]: 2%; CC50 (HeLa): > 200000 nM; remaining at 1 h, up to 100 µM [8]: 18%; remaining at 1 h, up to 100 µM [4]: 92%; remaining at 1 h, up to 100 µM [6]: 82% |
| CCCC(=O)OC([C@H](C[C@@H]1CCNC1=O)NC(=O)[C@H](CC(C)C)NC(=O)OCc1ccccc1)S(=O)(=O)O (some centres undefined) | 1300 nM | 3700 nM | – |
| COC(=O)C(NC(=O)OC([C@H](C[C@@H]1CCNC1=O)NC(=O)[C@H](CC1CCCCC1)NC(=O)OCc1cccc(Cl)c1)S(=O)(=O)O)C(C)C (some centres undefined) | 40 nM | 500 nM | – |
| COC(=O)C(C)NC(=O)OC([C@H](C[C@@H]1CCNC1=O)NC(=O)[C@H](CC1CCCCC1)NC(=O)OCc1cccc(Cl)c1)S(=O)(=O)O (some centres undefined) | 25 nM | 800 nM | – |
| CCCCCCCC(=O)OC([C@H](C[C@@H]1CCNC1=O)NC(=O)[C@H](CC1CCCCC1)NC(=O)OCc1cccc(Cl)c1)S(=O)(=O)O (some centres undefined) | 30 nM | 900 nM | – |
| CCCCCC(=O)OC([C@H](C[C@@H]1CCNC1=O)NC(=O)[C@H](CC(C)C)NC(=O)OCc1ccccc1)S(=O)(=O)O (some centres undefined) | 300 nM | 2800 nM | – |
| COC(=O)C(C)NC(=O)OC([C@H](C[C@@H]1CCNC1=O)NC(=O)[C@H](CC(C)C)NC(=O)OCc1ccccc1)S(=O)(=O)O (some centres undefined) | 300 nM | 1800 nM | – |
| CCCCCCOC(=O)OC([C@H](C[C@@H]1CCNC1=O)NC(=O)[C@H](CC1CCCCC1)NC(=O)OCc1cccc(Cl)c1)S(=O)(=O)O (some centres undefined) | 25 nM | 800 nM | – |
| CCC(=O)OC([C@H](C[C@@H]1CCNC1=O)NC(=O)[C@H](CC1CCCCC1)NC(=O)OCc1cccc(Cl)c1)S(=O)(=O)[O-].[Na+] (some centres undefined) | 25 nM | 100 nM | t1/2 (Serum): 25 min; selectivity ratio [2]: 4480; remaining at 1 h, up to 100 µM [7]: 52%; CC50 (HeLa): 112000 nM; remaining at 1 h, up to 100 µM [8]: 0%; remaining at 1 h, up to 100 µM [4]: 11%; remaining at 1 h, up to 100 µM [6]: 17% |
| CC(C)C[C@H](NC(=O)OCc1ccccc1)C(=O)N[C@@H](C[C@@H]1CCNC1=O)C(OC(=O)c1ccccc1)S(=O)(=O)O (some centres undefined) | 800 nM | 7200 nM | – |
| CC(=O)OC([C@H](C[C@@H]1CCNC1=O)NC(=O)[C@H](CC1CCCCC1)NC(=O)OCc1ccccc1)S(=O)(=O)O (some centres undefined) | 200 nM | 7500 nM | – |
| CCC(=O)OC([C@H](C[C@@H]1CCNC1=O)NC(=O)[C@H](CC(C)C)NC(=O)OCc1ccccc1)S(=O)(=O)O (some centres undefined) | 700 nM | 7500 nM | – |
| COC(=O)C(NC(=O)OC([C@H](C[C@@H]1CCNC1=O)NC(=O)[C@H](CC(C)C)NC(=O)OCc1ccccc1)S(=O)(=O)O)C(C)C (some centres undefined) | 400 nM | 2500 nM | – |
| CC(C)C[C@H](NC(=O)OCc1ccccc1)C(=O)N[C@@H](C[C@@H]1CCNC1=O)C(OC(=O)C(C)C)S(=O)(=O)O (some centres undefined) | 300 nM | 3500 nM | – |
| COC(=O)C(C)NC(=O)OC([C@H](C[C@@H]1CCNC1=O)NC(=O)[C@H](CC1CCCCC1)NC(=O)OCc1ccccc1)S(=O)(=O)O (some centres undefined) | 200 nM | 10200 nM | – |
| CC(C)C(=O)OC([C@H](C[C@@H]1CCNC1=O)NC(=O)[C@H](CC1CCCCC1)NC(=O)OCc1cccc(Cl)c1)S(=O)(=O)O (some centres undefined) | 30 nM | 300 nM | – |
| CCCCC(=O)OC([C@H](C[C@@H]1CCNC1=O)NC(=O)[C@H](CC(C)C)NC(=O)OCc1ccccc1)S(=O)(=O)O (some centres undefined) | 1400 nM | 3500 nM | – |
| COC(=O)CNC(=O)OC([C@H](C[C@@H]1CCNC1=O)NC(=O)[C@H](CC(C)C)NC(=O)OCc1ccccc1)S(=O)(=O)O (some centres undefined) | 400 nM | 3100 nM | – |
| CCCCCC(=O)OC([C@H](C[C@@H]1CCNC1=O)NC(=O)[C@H](CC1CCCCC1)NC(=O)OCc1cccc(Cl)c1)S(=O)(=O)O (some centres undefined) | 15 nM | 100 nM | selectivity ratio [2]: 5470; remaining at 1 h, up to 100 µM [7]: 103%; CC50 (HeLa): 82000 nM; remaining at 1 h, up to 100 µM [8]: 60%; remaining at 1 h, up to 100 µM [4]: 76%; remaining at 1 h, up to 100 µM [6]: 38% |
| CCCCCCCC(=O)OC([C@H](C[C@@H]1CCNC1=O)NC(=O)[C@H](CC(C)C)NC(=O)OCc1ccccc1)S(=O)(=O)O (some centres undefined) | 500 nM | 3000 nM | – |
| CC(=O)OC([C@H](C[C@@H]1CCNC1=O)NC(=O)[C@H](CC(C)C)NC(=O)OCc1ccccc1)S(=O)(=O)O (some centres undefined) | 600 nM | 10500 nM | – |
| CC(=O)OC([C@H](C[C@@H]1CCNC1=O)NC(=O)[C@H](CC1CCCCC1)NC(=O)OCc1cccc(Cl)c1)S(=O)(=O)[O-].[Na+] (some centres undefined) | 30 nM | 80 nM | t1/2 (Serum): 25 min; selectivity ratio [2]: > 6670; remaining at 1 h, up to 100 µM [7]: 56%; CC50 (HeLa): > 200000 nM; Drug metabolism [9]: Metabolite_Detected; remaining at 1 h, up to 100 µM [8]: 0%; remaining at 1 h, up to 100 µM [4]: 17%; remaining at 1 h, up to 100 µM [6]: 14% |
| O=C(N[C@@H](CC1CCCCC1)C(=O)N[C@@H](C[C@@H]1CCNC1=O)C(OC(=O)C1CCCCC1)S(=O)(=O)O)OCc1cccc(Cl)c1 (some centres undefined) | 20 nM | 400 nM | – |
| COc1ccc(CCN(C)CCCC(C#N)(c2ccc(OC)c(OC)c2)C(C)C)cc1OC (centres undefined) | – | – | remaining at 1 h, up to 100 µM [4]: 41%; remaining at 1 h, up to 100 µM [6]: 30% |
| CC(=O)CC(c1ccccc1)c1c(O)c2ccccc2oc1=O (centres undefined) [WARFARIN] | – | – | fraction unbound at 4 h, up to 100 µM [1]: 0.01; fraction unbound at 4 h, up to 100 µM [3]: 0.04; remaining at 1 h, up to 100 µM [4]: 95%; remaining at 1 h, up to 100 µM [6]: 99.6% |
